Reference: ChEMBL document CHEMBL1130197, “Preparation, characterization, DNA binding, and in vitro cytotoxicity of the enantiomers of the platinum(II) complexes N-methyl-, N-ethyl- and N,N-dimethyl-(R)- and -(S)-3-aminohexahydroazepinedichloroplatinum(II)” (1997)

Experiments:
Type in all cases: functional
BL13/0 = assay: Concentration to inhibit growth of BL13/0 cell lines; details: Homo sapiens
How it was run: (§1)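 Human tumor lines grown as monolayers in RPMI 1640 with 10% FCS plus penicillin/streptomycin, at 37 °C under 7.5% CO₂, 5% O₂, 85% N₂. Cells were seeded at 5000 per well and left 24 h, then exposed for 96 h at 37 °C to complexes (saline-dissolved, final 0–200 μM). Viability was read by MTT (570 nm) or SRB (570 nm) against untreated controls, with 4 or 6 replicates. IC50 was taken from dose–response curves.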

DU-145 = assay: Concentration to inhibit growth of DU145 cell lines; details: Homo sapiens; how it was run: as §1
PC-9 = assay: Concentration to inhibit growth of PC9 cell lines; details: Homo sapiens; how it was run: as §1
[1] = Concentration to inhibit growth of PC9-cisR cell lines; details: Homo sapiens; PC-9; how it was run: as §1

| Mean IC50 (DU-145) [µM] | Mean IC50 (PC-9) [µM] | Substance | Mean IC50 (BL13/0) [µM] | Mean IC50 [1] [µM] |
| --- | --- | --- | --- | --- |
| 21.3 | 31 | 8,8-Platinum dichloro-7-ethyl-(6S)-1,7-diazoniabicyclo[4.2.1]nonane | 19 | 79.7 |
| 7.3 | 13.5 | 8,8-Platinumdichloro-7,7-dimethyl-(6R)-1,7-diazoniabicyclo[4.2.1]nonane | 7.7 | 29.3 |
| 11.5 | 11.8 | 8,8-Platinumdichloro-7,7-dimethyl-(6S)-1,7-diazoniabicyclo[4.2.1]nonane | 10.2 | 28.7 |
| 9.5 | 20 | 8,8-Platinumdichloro-7-ethyl-(6R)-1,7-diazoniabicyclo[4.2.1]nonane | 7.4 | 44 |
| 10.1 | 13.7 | 8,8-Platinumdichloro-7-methyl-(6S)-1,7-diazoniabicyclo[4.2.1]nonane | 11.7 | 38.3 |
| 2.9 | 5.9 | 8,8-platinumdichloro-(6R)-1,7-diazoniabicyclo[4.2.1]nonane | 1.3 | 16 |
| 1.8 | 1.4 | CISPLATIN | 1.9 | 11.7 |
